Measured values: ChEMBL document CHEMBL3526139, “Clinical pharmacokinetics, metabolism, and drug-drug interaction of carfilzomib” (Drug Metab Dispos, 2013)

What was measured:
Homo sapiens = experiment: Ratio of compound AUC (infinity) to carfilzomib AUC (infinity) in human multiple myeloma patient with normal renal function treated with carfilzomib at 15 mg/m'2, iv on days 1, 2, 8, 9, 15 and 16 of 28-day cycle over 2 to 10 mins by LC-MS/MS analysis; format: ADME, organism-based; conditions: in vivo
[1] = Drug excretion in urine of human patient with relapsed and refractory hematological malignancies treated intravenously with carfilzomib on days 1, 2, 8, 9, 15 and 16 of 28-day cycle over 2 to 10 mins by LC-MS/MS analysis; format: ADME; conditions: in vivo, iv
CYP3A [2] = biological target: T1, CYP3A (Homo sapiens, UniProt P08684+P20815+P24462+Q9HB55); experiment: Inhibition of CYP3A in human liver microsomes treated with carfilzomib by LC-MS/MS analysis; format: ADME
CYP3A [3] = biological target: T1, CYP3A; experiment: Time-dependent inhibition of CYP3A in human liver microsomes preincubated for 30 mins with carfilzomib by LC-MS/MS analysis; format: ADME; conditions: liver microsomes
Procedure, shortened: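 Pooled HLM (16 donors) given carfilzomib 0.01–10 µM in duplicate at 37°C with a 30-min preincubation before probe substrate was added. Substrate was set near Km (testosterone Km 100 µM; midazolam Km 3.8 µM). Protein was 0.1 mg/mL, or 0.05 mg/mL with midazolam. Metabolite formation was read by LC-MS/MS after 5 min and expressed relative to 0.5% acetonitrile controls to give IC50.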

Plasma = experiment: Drug level in plasma of human patient with relapsed and refractory hematological malignancies treated intravenously with carfilzomib on days 1, 2, 8, 9, 15 and 16 of 28-day cycle over 2 to 10 mins by LC-MS/MS analysis; format: ADME; conditions: iv
Cytochrome P450 3A = Cytochrome P450 3A (Homo sapiens, UniProt P08684+P20815+Q9HB55+P24462); experiment: Inhibition of CYP3A in human liver microsomes treated with […] up to 30 uM by LC-MS/MS analysis; format: ADME
Procedure, shortened: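 Metabolites were tested for CYP3A inhibition in HLM at 0.04–30 µM, with or without a 30-min preincubation. Midazolam or testosterone substrate was used with a 5-min reaction and LC-MS/MS read-out.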

clinical [4] = conditions: human, plasma, po, 2 mg
clinical [5] = conditions: human, in vivo, po
[6] = Tmax in solid tumor patient at 2 mg, po administered as single dose followed by co-treatment with 27 mg/m2, iv carfilzomib over 2 to 10 mins on days 1, 2, 8, 9, 15 and 16 of single 28-day cycle measured on day 16; format: ADME, organism-based; conditions: human, in vivo
Procedure, shortened: (§1)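 Oral midazolam 2 mg single dose on Day -7, then 2 mg given immediately after IV carfilzomib (27 mg/m2, 2–10 min infusion) on Days 1 and 16. Plasma sampled pre-dose and 5, 10, 30 min, 1–24 h post-midazolam. Midazolam measured by liquid-liquid extraction (methyl tert-butyl ether) and LC-MS/MS, range 0.100–100 ng/mL, d4-midazolam internal standard. Tmax derived noncompartmentally.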

[7] = Half life in solid tumor patient at 2 mg, po administered as single dose followed by co-treatment with 27 mg/m2, iv carfilzomib over 2 to 10 mins on days 1, 2, 8, 9, 15 and 16 of single 28-day cycle measured on day 1; conditions: human, in vivo
clinical [8] = conditions: human, plasma, po
clinical [9] = conditions: human, plasma, po; remark: listed apart in the source
clinical [10] = conditions: human, plasma, po; remark: listed apart in the source
clinical [11] = conditions: human, plasma, po; remark: listed apart in the source
clinical [12] = conditions: human, in vivo, po; remark: listed apart in the source
[13] = Tmax in solid tumor patient at 2 mg, po administered as single dose followed by co-treatment with 27 mg/m2, iv carfilzomib over 2 to 10 mins on days 1, 2, 8, 9, 15 and 16 of single 28-day cycle measured on day 1; format: ADME, organism-based; conditions: human, in vivo; procedure, shortened: as §1
clinical [14] = conditions: human, plasma, po; remark: listed apart in the source
[15] = AUC(last) in solid tumor patient at 2 mg, po administered as single dose measured on day 7; conditions: human, plasma
clinical [16] = conditions: human, in vivo, po; remark: listed apart in the source
clinical [17] = conditions: human, plasma, po; remark: listed apart in the source
[18] = AUC(infinity) in solid tumor patient at 2 mg, po administered as single dose measured on day 7; conditions: human, plasma

CC(C)CC(NC(=O)C(CCc1ccccc1)NC(=O)CN1CCOCC1)C(=O)NC(Cc1ccccc1)C(=O)NC(CC(C)C)C(=O)C(C)(O)CO (stereo not drawn)
Ratio (Homo sapiens): 0.28
Drug excretion [1]: metabolite_detected
IC50 (CYP3A [2]): > 30000 nM
IC50 at 30 min (CYP3A [3]): 1800 nM
Drug metabolism (Plasma): metabolite_detected

CC(C)CC(NC(=O)C(CCc1ccccc1)NC(=O)CN1CCOCC1)C(=O)O (stereo not drawn)
Ratio (Homo sapiens): 0.11
Drug excretion [1]: metabolite_detected
inhibition (INH) (Cytochrome P450 3A): Not Active
Drug metabolism (Plasma): metabolite_detected

Cc1ncc2n1-c1ccc(Cl)cc1C(c1ccccc1F)=NC2 [MIDAZOLAM]
AUC(0-t) at 12 h (clinical [4]): 42.5 ng·h/mL
Cmax (clinical [5]): 16 ng/mL
Tmax [6]: 0.8 h
half-life [7]: 6.3 h
AUC(0-t) (clinical [8]): 40.3 ng·h/mL
AUC(0-inf) (clinical [9]): 59.9 ng·h/mL
AUC(0-t) (clinical [10]): 47.3 ng·h/mL
AUC(0-t) (clinical [11]): 48.4 ng·h/mL
half-life (clinical [12]): 5.5 h
Tmax [13]: 0.7 h
AUC(0-t) (clinical [14]): 48.4 ng·h/mL
AUC(0-t) [15]: 49.8 ng·h/mL
Cmax (clinical [16]): 15.7 ng/mL
AUC(0-inf) (clinical [17]): 51.5 ng·h/mL
AUC(0-inf) [18]: 54.3 ng·h/mL

O=C(CN1CCOCC1)NC(CCc1ccccc1)C(=O)O (stereo not drawn)
Ratio (Homo sapiens): 1.2
Drug excretion [1]: metabolite_detected
inhibition (INH) (Cytochrome P450 3A): Not Active
Drug metabolism (Plasma): metabolite_detected
